Experimental data published in article PMC12171725 (RSC Advances, 2025).
In brackets after ≈: the same amount, converted by molar mass.

How the values were obtained:
[1] = test system: methicillin-resistant Staphylococcus aureus (MRSA USA300); assay: MIC by broth microdilution; assay type: cell-based; details: MRSA|USA300, read-out: MIC S. aureus USA300
Summary of the method: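 MRSA USA300 was grown overnight at 37 °C on tryptone soy agar, adjusted to 0.5 McFarland, then diluted in cation-adjusted Mueller-Hinton broth to ∼5 × 10^5 CFU ml−1. […] Plates were incubated aerobically at 37 °C for 18–20 h, following CLSI broth microdilution.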

[2] = test system: Acinetobacter baumannii AB5075; assay: MIC by broth microdilution; assay type: cell-based; details: AB5075, read-out: MIC A. baumannii AB5075, broth microdilution, 37 °C, 18–20 hours
MTT cytotoxicity assay = assay type: cell-based; details: human, HEK293 cells (human embryonic kidney cell line)
erythrocytes = assay: Hemolysis; assay type: cell-based; details: LC lytic concentration 30%
MRSA USA300 biofilms = assay: Disruption of mature MRSA biofilms; assay type: cell-based, Staphylococcus aureus; details: at 4× MIC

SMILES	MIC [1]	MIC [2]	IC50 (MTT cytotoxicity assay)	Hemolysis LC (erythrocytes)	percentage of biofilm disruption relative to untreated controls (MRSA USA300 biofilms)
CCNS(=O)(=O)c1ccc(-n2nnc(C(C)=NNC(=N)N)c2C)cc1 [Compound 17, 2-(1-(1-(4-(N-Ethylsulfamoyl)phenyl)-5-methyl-1H-1,2,3-triazol-4-yl)ethylidene)hydrazine-1-carboximidamide]	> 64 µg/mL	> 64 µg/mL			
CCCCNS(=O)(=O)c1ccc(-n2nnc(C(C)=NNC(=N)N)c2C)cc1 [Compound 18, 2-(1-(1-(4-(N-Butylsulfamoyl)phenyl)-5-methyl-1H-1,2,3-triazol-4-yl)ethylidene)hydrazine-1-carboximidamide]	> 64 µg/mL	> 64 µg/mL			
CCCCCCNS(=O)(=O)c1ccc(-n2nnc(C(C)=NNC(=N)N)c2C)cc1 [Compound 20, 2-(1-(1-(4-(N-Hexylsulfamoyl)phenyl)-5-methyl-1H-1,2,3-triazol-4-yl)ethylidene)hydrazine-1-carboximidamide]	16 µg/mL (≈ 38 µM)	16 µg/mL (≈ 38 µM)			
CCCCCCCCNS(=O)(=O)c1ccc(-n2nnc(C(C)=NNC(=N)N)c2C)cc1 [Compound 22, 2-(1-(5-Methyl-1-(4-(N-octylsulfamoyl)phenyl)-1H-1,2,3-triazol-4-yl)ethylidene)hydrazine-1-carboximidamide]	64 µg/mL (≈ 143 µM)	64 µg/mL (≈ 143 µM)			
CCCCCCCCCNS(=O)(=O)c1ccc(-n2nnc(C(C)=NNC(=N)N)c2C)cc1 [Compound 23, 2-(1-(5-Methyl-1-(4-(N-nonylsulfamoyl)phenyl)-1H-1,2,3-triazol-4-yl)ethylidene)hydrazine-1-carboximidamide]		64 µg/mL (≈ 138 µM)	52.4 µM	>10 mg/mL	70–80%
CN[C@H](CC(C)C)C(=O)N[C@H]1C(=O)N[C@@H](CC(N)=O)C(=O)N[C@H]2C(=O)N[C@H]3C(=O)N[C@H](C(=O)N[C@H](C(=O)O)c4cc(O)cc(O)c4-c4cc3ccc4O)[C@H](O)c3ccc(c(Cl)c3)Oc3cc2cc(c3O[C@@H]2O[C@H](CO)[C@@H](O)[C@H](O)[C@H]2O[C@H]2C[C@](C)(N)[C@H](O)[C@H](C)O2)Oc2ccc(cc2Cl)[C@H]1O [Vancomycin, reference compound]	1 µg/mL (≈ 0.69 µM)				
